Source: ChEMBL document CHEMBL4706563, “Triphenylethylene analogues: Design, synthesis and evaluation of antitumor activity and topoisomerase inhibitors” (Eur J Med Chem, 2020)
Active and inactive are the calls of the source. No cut-off for these calls is given here.

Tests used:
Format in all cases: functional
MOLT-4 = assay: Antiproliferative activity against human MOLT-4 cells assessed as growth inhibition at 10 uM relative to control; details: read-out: GI
Outline: (§1)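 Single-dose screen run by the US National Cancer Institute across its 60-human tumour cell line panel. Each compound was tested at one concentration. Percent growth inhibition was recorded for each cell line.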

MDA-MB-435 = assay: Antiproliferative activity against human MDA-MB-435 cells assessed as growth inhibition at 10 uM relative to control; details: read-out: GI; outline: as §1
NCI-H522 = assay: Antiproliferative activity against human NCI-H522 cells assessed as growth inhibition at 10 uM relative to control; details: read-out: GI; outline: as §1
K562 = assay: Antiproliferative activity against human K562 cells assessed as growth inhibition at 10 uM relative to control; details: read-out: GI; outline: as §1
U-251 = assay: Antiproliferative activity against human U251 cells assessed as growth inhibition at 10 uM relative to control; details: read-out: GI
Outline: (§2)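 NCI 60 human tumour cell line panel screen. Compounds tested at a single dose and growth inhibition (%) determined for each line.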

TK-10 = assay: Antiproliferative activity against human TK-10 cells assessed as growth inhibition at 10 uM relative to control; details: read-out: GI; outline: as §2
OVCAR-4 = assay: Antiproliferative activity against human OVCAR-4 cells assessed as growth inhibition at 10 uM relative to control; details: read-out: GI; outline: as §1
T47D = assay: Antiproliferative activity against human T47D cells assessed as growth inhibition at 10 uM relative to control; details: read-out: GI; outline: as §2
MDA-MB-231 = assay: Antiproliferative activity against human MDA-MB-231 cells assessed as growth inhibition at 10 uM relative to control; outline: as §1
CCRF-CEM = assay: Antiproliferative activity against human CCRF-CEM cells assessed as growth inhibition at 10 uM relative to control; details: read-out: GI; outline: as §1
HOP-62 = assay: Antiproliferative activity against human HOP-62 cells assessed as growth inhibition at 10 uM relative to control; details: read-out: GI; outline: as §1
KM12 = assay: Antiproliferative activity against human KM12 cells assessed as growth inhibition at 10 uM relative to control; details: read-out: GI; outline: as §1
HT-29 = assay: Antiproliferative activity against human HT29 cells assessed as growth inhibition at 10 uM relative to control; details: read-out: GI; outline: as §1
SK-MEL-5 = assay: Antiproliferative activity against human SK-MEL-5 cells assessed as growth inhibition at 10 uM relative to control; details: read-out: GI; outline: as §2
SK-MEL-2 = assay: Antiproliferative activity against human SK-MEL-2 cells assessed as growth inhibition at 10 uM relative to control; details: read-out: GI; outline: as §1
NCI-H322M = assay: Antiproliferative activity against human NCI-H322M cells assessed as growth inhibition at 10 uM relative to control; details: read-out: GI; outline: as §1
NCI/ADR-RES = assay: Antiproliferative activity against human NCI/ADR-RES cells assessed as growth inhibition at 10 uM relative to control; details: read-out: GI; outline: as §1
Hs-578T = assay: Antiproliferative activity against human Hs-578T cells assessed as growth inhibition at 10 uM relative to control; details: read-out: GI; outline: as §1
NCI-H460 = assay: Antiproliferative activity against human NCI-H460 cells assessed as growth inhibition at 10 uM relative to control; details: read-out: GI; outline: as §1
OVCAR-8 = assay: Antiproliferative activity against human OVCAR-8 cells assessed as growth inhibition at 10 uM relative to control; details: read-out: GI; outline: as §1
SR = assay: Antiproliferative activity against human SR cells assessed as growth inhibition at 10 uM relative to control; details: read-out: GI; outline: as §2
SF-295 = assay: Antiproliferative activity against human SF-295 cells assessed as growth inhibition at 10 uM relative to control; outline: as §1
NCI-H23 = assay: Antiproliferative activity against human NCI-H23 cells assessed as growth inhibition at 10 uM relative to control; outline: as §1
SF-539 = assay: Antiproliferative activity against human SF-539 cells assessed as growth inhibition at 10 uM relative to control; details: read-out: GI; outline: as §1
A549 = assay: Antiproliferative activity against human A549 cells assessed as growth inhibition at 10 uM relative to control; details: read-out: GI; outline: as §1
HCT-116 = assay: Antiproliferative activity against human HCT-116 cells assessed as growth inhibition at 10 uM relative to control; details: read-out: GI; outline: as §1
SNB-75 = assay: Antiproliferative activity against human SNB-75 cells assessed as growth inhibition at 10 uM relative to control; details: read-out: GI; outline: as §2
UACC-62 = assay: Antiproliferative activity against human UACC-62 cells assessed as growth inhibition at 10 uM relative to control; details: read-out: GI; outline: as §2
HL-60(TB) = assay: Antiproliferative activity against human HL-60(TB) cells assessed as growth inhibition at 10 uM relative to control; details: read-out: GI
BT-549 = assay: Antiproliferative activity against human BT-549 cells assessed as growth inhibition at 10 uM relative to control; details: read-out: GI; outline: as §1
DU-145 = assay: Antiproliferative activity against human DU-145 cells assessed as growth inhibition at 10 uM relative to control; details: read-out: GI; outline: as §1
CAKI-1 = assay: Antiproliferative activity against human CAKI-1 cells assessed as growth inhibition at 10 uM relative to control; details: read-out: GI; outline: as §1
OVCAR-3 = assay: Antiproliferative activity against human OVCAR-3 cells assessed as growth inhibition at 10 uM relative to control; details: read-out: GI; outline: as §1
SW-620 = assay: Antiproliferative activity against human SW-620 cells assessed as growth inhibition at 10 uM relative to control; details: read-out: GI; outline: as §2
786-0 = assay: Antiproliferative activity against human 786-0 cells assessed as growth inhibition at 10 uM relative to control; details: read-out: GI; outline: as §1
UACC-257 = assay: Antiproliferative activity against human UACC-257 cells assessed as growth inhibition at 10 uM relative to control; details: read-out: GI; outline: as §2
HCC 2998 = assay: Antiproliferative activity against human HCC 2998 cells assessed as growth inhibition at 10 uM relative to control; outline: as §1
SNB-19 = assay: Antiproliferative activity against human SNB-19 cells assessed as growth inhibition at 10 uM relative to control; outline: as §2
PC-3 = assay: Antiproliferative activity against human PC-3 cells assessed as growth inhibition at 10 uM relative to control; details: read-out: GI; outline: as §1
IGROV-1 = assay: Antiproliferative activity against human IGROV-1 cells assessed as growth inhibition at 10 uM relative to control; details: read-out: GI; outline: as §1
RPMI-8226 = assay: Antiproliferative activity against human RPMI-8226 cells assessed as growth inhibition at 10 uM relative to control; details: read-out: GI; outline: as §1
HOP-92 = assay: Antiproliferative activity against human HOP-92 cells assessed as growth inhibition at 10 uM relative to control; details: read-out: GI; outline: as §1
ACHN = assay: Antiproliferative activity against human ACHN cells assessed as growth inhibition at 10 uM relative to control; details: read-out: GI; outline: as §1
COLO 205 = assay: Antiproliferative activity against human COLO 205 cells assessed as growth inhibition at 10 uM relative to control; details: read-out: GI; outline: as §1
SK-OV-3 = assay: Antiproliferative activity against human SK-OV-3 cells assessed as growth inhibition at 10 uM relative to control; details: read-out: GI; outline: as §2
MDA-MB-468 = assay: Antiproliferative activity against human MDA-MB-468 cells assessed as growth inhibition at 10 uM relative to control; details: read-out: GI; outline: as §1
Malme-3M = assay: Antiproliferative activity against human Malme-3M cells assessed as growth inhibition at 10 uM relative to control; details: read-out: GI; outline: as §1
HCT-15 = assay: Antiproliferative activity against human HCT-15 cells assessed as growth inhibition at 10 uM relative to control; details: read-out: GI; outline: as §1
LOX IMVI = assay: Antiproliferative activity against human LOX IMVI cells assessed as growth inhibition at 10 uM relative to control; details: read-out: GI; outline: as §1
NCI-H226 = assay: Antiproliferative activity against human NCI-H226 cells assessed as growth inhibition at 10 uM relative to control; details: read-out: GI; outline: as §1
EKVX = assay: Antiproliferative activity against human EKVX cells assessed as growth inhibition at 10 uM relative to control; details: read-out: GI; outline: as §1
A498 = assay: Antiproliferative activity against human A498 cells assessed as growth inhibition at 10 uM relative to control; details: read-out: GI; outline: as §1
SN12C = assay: Antiproliferative activity against human SN12C cells assessed as growth inhibition at 10 uM relative to control; details: read-out: GI; outline: as §2
M14 = assay: Antiproliferative activity against human M14 cells assessed as growth inhibition at 10 uM relative to control; details: read-out: GI; outline: as §1
SK-MEL-28 = assay: Antiproliferative activity against human SK-MEL-28 cells assessed as growth inhibition at 10 uM relative to control; details: read-out: GI; outline: as §2
MCF7 = assay: Antiproliferative activity against human MCF7 cells assessed as growth inhibition at 10 uM relative to control; details: read-out: GI; outline: as §1
UO-31 = assay: Antiproliferative activity against human UO-31 cells assessed as growth inhibition at 10 uM relative to control; details: read-out: GI; outline: as §2

Structure (SMILES): C/C(=C(/c1ccccc1)c1ccc(OCC(O)CN2CCOCC2)cc1)c1ccccc1 (configuration not stated)
- inhibition of growth at 10 µM (MOLT-4): 38.5%
- inhibition of growth at 10 µM (MDA-MB-435): 9.29%
- inhibition of growth at 10 µM (NCI-H522): 26.7%
- inhibition of growth at 10 µM (K562): 80.3%
- inhibition of growth at 10 µM (U-251): 19.9%
- inhibition of growth at 10 µM (TK-10): 5.68%
- inhibition of growth at 10 µM (OVCAR-4): 10.7%
- inhibition of growth at 10 µM (T47D): 39.7%
- growth inhibition (GI) (MDA-MB-231): inactive
- inhibition of growth at 10 µM (CCRF-CEM): 19.6%
- inhibition of growth at 10 µM (HOP-62): 9.9%
- inhibition of growth at 10 µM (KM12): 36.4%
- inhibition of growth at 10 µM (HT-29): 86.9%
- inhibition of growth at 10 µM (SK-MEL-5): 12.9%
- inhibition of growth at 10 µM (SK-MEL-2): 1.12%
- inhibition of growth at 10 µM (NCI-H322M): 4.48%
- inhibition of growth at 10 µM (NCI/ADR-RES): 6.78%
- inhibition of growth at 10 µM (Hs-578T): 9.19%
- inhibition of growth at 10 µM (NCI-H460): 7.41%
- inhibition of growth at 10 µM (OVCAR-8): 11.5%
- inhibition of growth at 10 µM (SR): 52.8%
- growth inhibition (GI) (SF-295): inactive
- growth inhibition (GI) (NCI-H23): inactive
- inhibition of growth at 10 µM (SF-539): 25.8%
- inhibition of growth at 10 µM (A549): 12.8%
- inhibition of growth at 10 µM (HCT-116): 53.6%
- inhibition of growth at 10 µM (SNB-75): 8.61%
- inhibition of growth at 10 µM (UACC-62): 3%
- inhibition of growth at 10 µM (HL-60(TB)): 39.3%
- inhibition of growth at 10 µM (BT-549): 6.69%
- inhibition of growth at 10 µM (DU-145): 1.88%
- inhibition of growth at 10 µM (CAKI-1): 19.9%
- inhibition of growth at 10 µM (OVCAR-3): 9.6%
- inhibition of growth at 10 µM (SW-620): 11.4%
- inhibition of growth at 10 µM (786-0): 32.9%
- inhibition of growth at 10 µM (UACC-257): 6.64%
- growth inhibition (GI) (HCC 2998): inactive
- growth inhibition (GI) (SNB-19): inactive
- inhibition of growth at 10 µM (PC-3): 28.2%
- inhibition of growth at 10 µM (IGROV-1): 3.82%
- inhibition of growth at 10 µM (RPMI-8226): 25%
- inhibition of growth at 10 µM (HOP-92): 19.8%
- inhibition of growth at 10 µM (ACHN): 1.16%
- inhibition of growth at 10 µM (COLO 205): 30.6%
- inhibition of growth at 10 µM (SK-OV-3): 8.68%
- inhibition of growth at 10 µM (MDA-MB-468): 14.9%
- inhibition of growth at 10 µM (Malme-3M): 24.8%
- inhibition of growth at 10 µM (HCT-15): 46.2%
- inhibition of growth at 10 µM (LOX IMVI): 12.2%
- inhibition of growth at 10 µM (NCI-H226): 3.44%
- inhibition of growth at 10 µM (EKVX): 3.36%
- inhibition of growth at 10 µM (A498): 8.44%
- inhibition of growth at 10 µM (SN12C): 11.6%
- inhibition of growth at 10 µM (M14): -45.1%
- inhibition of growth at 10 µM (SK-MEL-28): 10%
- inhibition of growth at 10 µM (MCF7): 15.8%
- inhibition of growth at 10 µM (UO-31): 26.3%
